Measured values gathered from unrelated publications.
Compare with care: the assays were run in different laboratories.

Structure (SMILES)	assay	test system	setting	endpoint	value
O=C(Nc1cccnn1)N1CCN([C@@H]2CCOc3cc(C(F)(F)F)ccc32)CC1	–	male Sprague-Dawley rat, plasma	oral, 0.3 mg/kg	Tmax	49.8 min
CCN(CC)CCCC[C@H](NC(=O)[C@H](CC(C)C)NC(=O)[C@H](C)NC(=O)[C@H](Cc1ccccc1)NC(=O)c1ccc(C(C)(C)C)cc1)C(=O)N[C@@H](CO)C(=O)OC	–	male Swiss mouse, blood	intravenous, 3 mg/kg	clearance	26.5 mL/min/kg
C[C@]12CC[C@H](n3ccnc3)CC1=CC[C@@H]1[C@@H]2CC[C@]2(C)C(n3cnc4ccccc43)=CC[C@@H]12.Cl	–	male CD-1 mouse, plasma	intravenous, 1 mg/kg	C0	544 ng/mL
Cc1nonc1Cn1nnc2c(N3CC[C@H](O)C3)nc(C(C)(C)C)nc21	–	C57BL/6 mouse, plasma	intravenous	clearance	29.9 mL/min/kg
CN[C@H](CC(C)C)C(=O)N[C@H]1C(=O)N[C@@H](CC(N)=O)C(=O)N[C@H]2C(=O)NC3C(=O)N[C@H](C(=O)N[C@H](C(=O)NCCC[N+](C)(C)C)c4cc(O)cc(O)c4-c4cc3ccc4O)[C@H](O)c3ccc(c(Cl)c3)Oc3cc2cc(c3OC2OC(CO)C(O)[C@H](O)[C@@H]2O[C@H]2CC(C)(NCc3ccc(-c4ccc(Cl)cc4)cc3)[C@H](O)[C@H](C)O2)Oc2ccc(cc2Cl)[C@H]1O (some centres unmarked)	–	mouse, plasma	intravenous, 50 mg/kg	clearance	2 mL/min/kg
Cl.Cl.O=C(CCN1CCCCC1)c1ccc(-c2ccc(C(=O)CCN3CCCCC3)cc2)cc1	–	Sprague-Dawley rat, plasma	oral, 25 mg/kg	Tmax	37.8 min
Cc1cc(C)nc(Nc2ncc(C(=O)NCCc3c(C)[nH]c4ccccc34)cn2)c1	–	beagle dog, plasma	intravenous, 3 mg/kg	clearance	10 mL/min/kg
CCC[C@@](N)(CO)CCc1ccc(OCCCCCC(C)C)cc1	–	dog, plasma	oral, 20 mg/kg, fasted	Cmax	669 nM
NCC(=O)Nc1ccc(-n2nc(C(F)(F)F)cc2-c2ccc3c(ccc4ccccc43)c2)cc1	–	mouse, plasma	oral, 80 mg/kg, single dose	CL/F	978 mL/min/kg
N=c1c2c(-c3ccccc3)c(-c3ccccc3)n(Cc3ccccc3)c2ncn1[C@H]1CC[C@H](O)CC1	metabolic stability	beagle dog, hepatocytes	1 µM, 4 h	compound remaining	118%
CNC(=O)[C@@H](NC(=O)c1cc(OCC2(C)COC2)c(C2CC2)cn1)C(C)(C)C	–	C57BL/6 mouse, plasma	intravenous	clearance	73.8 mL/min/kg
